Assay results reported in ChEMBL document CHEMBL4368872, “Synthesis and anticonvulsant activity of phenoxyacetyl derivatives of amines, including aminoalkanols and amino acids” (Medchemcomm, 2018).
Calls of active or inactive are those of the source. The calls are words filed in the database; no cut-off is given here.

Columns and labels:
Mus musculus [1] = test: Anticonvulsant activity in CF-1 mouse model of maximal electroshock-induced seizure assessed as suppression of tonic hind limb extension at 100 mg/kg, ip measured at 0.25 hrs post dose; assay type: functional, organism-based
Summary of the method: (§1)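 Mice dosed i.p. and given maximal electroshock at 50 mA. Read-out is protection, reported as number protected / number tested at 0.25, 0.5, 1 and 4 h after dosing.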

[2] = Neurotoxicity in CF-1 mouse at 30 mg/kg, ip measured after 0.5 hrs by rotarod test; assay type: toxicity, organism-based; details: in vivo
Summary of the method: (§2)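 Mice dosed i.p. were placed on a 1 in. knurled rod turning at 6 rpm. Toxicity was scored as failure to keep balance for at least 1 min, i.e. falling off three or more times. Results are reported as animals showing toxicity / animals tested at each time point.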

Mus musculus [3] = test: Anticonvulsant activity in CF-1 mouse model of maximal electroshock-induced seizure assessed as suppression of tonic hind limb extension at 100 mg/kg, ip measured at 1 hr post dose; assay type: functional, organism-based; summary of the method: as §1
Mus musculus [4] = test: Anticonvulsant activity in CF-1 mouse model of maximal electroshock-induced seizure assessed as suppression of tonic hind limb extension at 300 mg/kg, ip measured at 4 hrs post dose; assay type: functional, organism-based; summary of the method: as §1
[5] = Neurotoxicity in CF-1 mouse at 100 mg/kg, ip measured after 0.25 hrs by rotarod test; assay type: toxicity, organism-based; details: in vivo; summary of the method: as §2
Mus musculus [6] = test: Anticonvulsant activity in CF-1 mouse model of subcutaneous pentylenetetrazole-induced seizure assessed as reduction in convulsions at 30 mg/kg, ip measured at 4 hrs post dose; assay type: functional, organism-based
Summary of the method: (§3)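 Mice dosed i.p., then given pentylenetetrazole 85 mg/kg in 0.9% NaCl s.c. into the posterior midline of the neck. Seizures watched for at least 30 min. Scored as protected / tested at 0.5 and 4 h.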

Mus musculus [7] = test: Anticonvulsant activity in CF-1 mouse model of maximal electroshock-induced seizure assessed as suppression of tonic hind limb extension at 100 mg/kg, ip measured at 0.5 hrs post dose; assay type: functional, organism-based; summary of the method: as §1
Mus musculus [8] = test: Anticonvulsant activity in CF-1 mouse model of maximal electroshock-induced seizure assessed as suppression of tonic hind limb extension at 30 mg/kg, ip measured at 0.5 hrs post dose; assay type: functional, organism-based; summary of the method: as §1
[9] = Neurotoxicity in CF-1 mouse at 30 mg/kg, ip measured after 4 hrs by rotarod test; assay type: toxicity, organism-based; details: in vivo; summary of the method: as §2
[10] = Neurotoxicity in CF-1 mouse at 300 mg/kg, ip measured after 4 hrs by rotarod test; assay type: toxicity, organism-based; details: in vivo; summary of the method: as §2
Mus musculus [11] = test: Anticonvulsant activity in CF-1 mouse model of subcutaneous pentylenetetrazole-induced seizure assessed as reduction in convulsions at 300 mg/kg, ip measured at 0.5 hrs post dose; assay type: functional, organism-based; summary of the method: as §3
[12] = Neurotoxicity in CF-1 mouse at 100 mg/kg, ip measured after 4 hrs by rotarod test; assay type: toxicity, organism-based; details: in vivo; summary of the method: as §2
Mus musculus [13] = test: Anticonvulsant activity in CF-1 mouse model of maximal electroshock-induced seizure assessed as suppression of tonic hind limb extension at 100 mg/kg, ip measured at 4 hrs post dose; assay type: functional, organism-based; summary of the method: as §1
Mus musculus [14] = test: Anticonvulsant activity in CF-1 mouse model of subcutaneous pentylenetetrazole-induced seizure assessed as reduction in convulsions at 300 mg/kg, ip measured at 4 hrs post dose; assay type: functional, organism-based; summary of the method: as §3
Mus musculus [15] = test: Anticonvulsant activity in CF-1 mouse model of subcutaneous pentylenetetrazole-induced seizure assessed as reduction in convulsions at 100 mg/kg, ip measured at 0.5 hrs post dose; assay type: functional, organism-based; summary of the method: as §3
Mus musculus [16] = test: Anticonvulsant activity in CF-1 mouse model of subcutaneous pentylenetetrazole-induced seizure assessed as reduction in convulsions at 100 mg/kg, ip measured at 4 hrs post dose; assay type: functional, organism-based; summary of the method: as §3
Mus musculus [17] = test: Anticonvulsant activity in CF-1 mouse model of maximal electroshock-induced seizure assessed as suppression of tonic hind limb extension at 30 mg/kg, ip measured at 4 hrs post dose; assay type: functional, organism-based; summary of the method: as §1
Mus musculus [18] = test: Anticonvulsant activity in CF-1 mouse model of maximal electroshock-induced seizure assessed as suppression of tonic hind limb extension at 300 mg/kg, ip measured at 0.5 hrs post dose; assay type: functional, organism-based; summary of the method: as §1
[19] = Neurotoxicity in CF-1 mouse at 100 mg/kg, ip measured after 1 hr by rotarod test; assay type: toxicity, organism-based; details: in vivo; summary of the method: as §2
Mus musculus [20] = test: Anticonvulsant activity in CF-1 mouse model of subcutaneous pentylenetetrazole-induced seizure assessed as reduction in convulsions at 30 mg/kg, ip measured at 0.5 hrs post dose; assay type: functional, organism-based; summary of the method: as §3
[21] = Mutagenicity in Salmonella typhimurium TA1535 assessed as mutagenicity index at 50 to 500 ug/plate preincubated for 30 mins followed by top agar addition and measured after 48 hrs in presence of liver S9 fraction by Ames test; assay type: toxicity, subcellular; details: salmonella enterica subsp. enterica serovar typhimurium, s9, 48 h
Summary of the method: (§4)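 Ames plate incorporation in S. typhimurium TA100 or TA1535, with or without S9. Overnight culture, compound in DMSO (50–500 µg per plate) and buffer or S9 mix preincubated 30 min at 37 °C, then top agar on glucose minimal agar. Incubated 48 h at 37 °C, revertants counted in triplicate. Vehicle negative control; NaN3 (−S9) and 2AA (+S9) positive controls. MI = revertants with compound / negative-control revertants; MI ≥ 2 with dose-response counts as positive.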

Salmonella typhimurium [22] = test: Antimutagenic activity against Salmonella typhimurium TA1535 assessed as inhibition of NaN3-induced mutation at 100 ug/plate preincubated for 30 mins followed by top agar addition and measured after 48 hrs in presence of liver S9 fraction by Ames test relative to control; assay type: organism-based; details: salmonella enterica subsp. enterica serovar typhimurium, s9, 48 h
[23] = Neurotoxicity in CF-1 mouse at 100 mg/kg, ip measured after 0.5 hrs by rotarod test; assay type: toxicity, organism-based; details: in vivo; summary of the method: as §2
Salmonella typhimurium [24] = test: Antimutagenic activity against Salmonella typhimurium TA1535 assessed as inhibition of NaN3-induced mutation at 500 ug/plate preincubated for 30 mins followed by top agar addition and measured after 48 hrs in presence of liver S9 fraction by Ames test relative to control; assay type: organism-based; details: salmonella enterica subsp. enterica serovar typhimurium, s9, 48 h
Salmonella typhimurium [25] = test: Antimutagenic activity against Salmonella typhimurium TA100 assessed as inhibition of NaN3-induced mutation at 250 ug/plate preincubated for 30 mins followed by top agar addition and measured after 48 hrs in presence of liver S9 fraction by Ames test relative to control; assay type: organism-based; details: salmonella enterica subsp. enterica serovar typhimurium, s9, 48 h
[26] = Neurotoxicity in CF-1 mouse at 300 mg/kg, ip measured after 0.5 hrs by rotarod test; assay type: toxicity, organism-based; details: in vivo; summary of the method: as §2
Salmonella typhimurium [27] = test: Antimutagenic activity against Salmonella typhimurium TA100 assessed as inhibition of NaN3-induced mutation at 100 ug/plate preincubated for 30 mins followed by top agar addition and measured after 48 hrs in presence of liver S9 fraction by Ames test relative to control; assay type: organism-based; details: salmonella enterica subsp. enterica serovar typhimurium, s9, 48 h
[28] = Mutagenicity in Salmonella typhimurium TA100 assessed as mutagenicity index at 50 to 500 ug/plate preincubated for 30 mins followed by top agar addition and measured after 48 hrs in absence of liver S9 fraction by Ames test; assay type: toxicity; details: salmonella enterica subsp. enterica serovar typhimurium, s9, 48 h; summary of the method: as §4
[29] = Mutagenicity in Salmonella typhimurium TA100 assessed as mutagenicity index at 50 to 500 ug/plate preincubated for 30 mins followed by top agar addition and measured after 48 hrs in presence of liver S9 fraction by Ames test; assay type: toxicity, subcellular; details: salmonella enterica subsp. enterica serovar typhimurium, s9, 48 h; summary of the method: as §4
Salmonella typhimurium [30] = test: Antimutagenic activity against Salmonella typhimurium TA1535 assessed as inhibition of NaN3-induced mutation at 250 ug/plate preincubated for 30 mins followed by top agar addition and measured after 48 hrs in presence of liver S9 fraction by Ames test relative to control; assay type: organism-based; details: salmonella enterica subsp. enterica serovar typhimurium, s9, 48 h
[31] = Mutagenicity in Salmonella typhimurium TA1535 assessed as mutagenicity index at 50 to 500 ug/plate preincubated for 30 mins followed by top agar addition and measured after 48 hrs in absence of liver S9 fraction by Ames test; assay type: toxicity; details: salmonella enterica subsp. enterica serovar typhimurium, s9, 48 h; summary of the method: as §4
Salmonella typhimurium [32] = test: Antimutagenic activity against Salmonella typhimurium TA100 assessed as inhibition of NaN3-induced mutation at 500 ug/plate preincubated for 30 mins followed by top agar addition and measured after 48 hrs in presence of liver S9 fraction by Ames test relative to control; assay type: organism-based; details: salmonella enterica subsp. enterica serovar typhimurium, s9, 48 h
Salmonella typhimurium [33] = test: Antimutagenic activity against Salmonella typhimurium TA100 assessed as inhibition of NaN3-induced mutation at 50 ug/plate preincubated for 30 mins followed by top agar addition and measured after 48 hrs in presence of liver S9 fraction by Ames test relative to control; assay type: organism-based; details: salmonella enterica subsp. enterica serovar typhimurium, s9, 48 h
Salmonella typhimurium [34] = test: Antimutagenic activity against Salmonella typhimurium TA1535 assessed as inhibition of NaN3-induced mutation at 50 ug/plate preincubated for 30 mins followed by top agar addition and measured after 48 hrs in presence of liver S9 fraction by Ames test relative to control; assay type: organism-based; details: salmonella enterica subsp. enterica serovar typhimurium, s9, 48 h

CCC(CO)NC(=O)COc1c(C)cc(C)cc1C (configuration not stated)
Activity (Mus musculus [1]): inactive
Activity [2]: Non-Toxic
Activity (Mus musculus [3]): inactive
Activity (Mus musculus [4]): inactive
Activity [5]: Non-Toxic
Activity (Mus musculus [6]): inactive
Activity (Mus musculus [7]): inactive
Activity (Mus musculus [8]): inactive
Activity [9]: Non-Toxic
Activity [10]: Non-Toxic
Activity (Mus musculus [11]): inactive
Activity [12]: Non-Toxic
Activity (Mus musculus [13]): inactive
Activity (Mus musculus [14]): inactive
Activity (Mus musculus [15]): inactive
Activity (Mus musculus [16]): inactive
Activity (Mus musculus [17]): inactive
Activity (Mus musculus [18]): Active
Activity [19]: Non-Toxic
Activity (Mus musculus [20]): inactive

CC[C@@H](CO)NC(=O)COc1c(C)cccc1C
Activity index [21]: 0.7 to 1.7
inhibition (INH) (Salmonella typhimurium [22]): 22%
Activity [23]: Non-Toxic
inhibition (INH) (Salmonella typhimurium [24]): 24%
inhibition (INH) (Salmonella typhimurium [25]): 28%
Activity [2]: Non-Toxic
Activity [26]: Toxic
inhibition (INH) (Salmonella typhimurium [27]): 34%
Activity (Mus musculus [3]): inactive
Activity index [28]: 0.7 to 1.7
Activity (Mus musculus [4]): inactive
Activity index [29]: 0.7 to 1.7
Activity (Mus musculus [6]): inactive
Activity (Mus musculus [7]): inactive
Activity (Mus musculus [8]): inactive
inhibition (INH) (Salmonella typhimurium [30]): 19%
Activity [9]: Non-Toxic
Activity [10]: Non-Toxic
Activity index [31]: 0.7 to 1.7
Activity (Mus musculus [11]): inactive
inhibition (INH) (Salmonella typhimurium [32]): 43%
inhibition (INH) (Salmonella typhimurium [33]): 26%
Activity [12]: Non-Toxic
Activity (Mus musculus [13]): inactive
Activity (Mus musculus [14]): inactive
Activity (Mus musculus [15]): inactive
inhibition (INH) (Salmonella typhimurium [34]): 12%
Activity (Mus musculus [16]): inactive
Activity (Mus musculus [17]): inactive
Activity (Mus musculus [18]): Active
Activity [19]: Non-Toxic
Activity (Mus musculus [20]): inactive
